# According to ChEMBL document CHEMBL4257458, “Antiproliferative activities of alkaloid-like compounds” (Medchemcomm, 2017):
# Active and inactive are the calls of the source. The calls are words filed in the database; no cut-off is given here.
# How the values were obtained:
# [1] = system: MDA-MB-231; assay: Cell cycle arrest in human MDA-MB-231 cells assessed as increase in G2/M phase at 20 uM after 24 hrs by propidium iodide staining based flow cytometry relative to control; format: functional
# Method in brief: (§1)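 MDA-MB-231 seeded at 5 × 10^5 per well, serum-starved 24 h, then treated 24 h (DMSO 0.1% control). Fixed overnight in 80% ethanol at 0 °C, washed, resuspended in PBS with 0.1% Triton X-100 and 0.1 mg mL−1 RNase A, stained with PI (50 μg mL−1) 30 min dark at 37 °C; flow cytometry, 1 × 10^4 events per sample; mean ± SEM of ≥3 independent experiments.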
# [2] = system: MDA-MB-231; assay: Growth inhibition of human MDA-MB-231 cells after 48 hrs by MTS assay; format: functional, cell-based; conditions: MDA-MB-231, 48 h
# Method in brief: (§2)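 Cells in DMEM with 10% FBS and 1% penicillin/streptomycin, 37 °C, 5% CO2; 7 × 10^3 cells per well, serum removed after 24 h, then compound (1–50 μM; DMSO ≤0.1%) for 48 h. MTS reagent 4 h at 37 °C, OD 550 nm; blank-subtracted, normalised to DMSO control (100%). IC50 by nonlinear regression; triplicates.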
# [3] = system: MDA-MB-231; assay: Induction of apoptosis in human MDA-MB-231 cells after 48 hrs by Annexin V-FITC/propidium iodide staining based flow cytometry; format: functional, cell-based
# Method in brief: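 MDA-MB-231 at 1 × 10^5 per well, treated 48 h, 24 h after serum removal, at 20–40 μM (DMSO 0.1% v/v control). Cells trypsinised, washed in cold PBS, stained with Annexin V-FITC and PI (50 μg mL−1) in binding buffer, 20 min dark at 0 °C; flow cytometry scoring viable, early/late apoptotic and necrotic fractions; 3 independent experiments.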
# [4] = system: MDA-MB-231; assay: Cell cycle arrest in human MDA-MB-231 cells assessed as decrease in G0/G1 phase at 20 uM after 24 hrs by propidium iodide staining based flow cytometry relative to control; format: functional; set-up: scale not given: the % may be the effect or the level left; method in brief: as §1
# [5] = system: MDA-MB-231; assay: Growth inhibition of human MDA-MB-231 cells assessed as cell viability at 50 uM after 48 hrs by MTS assay relative to control; format: functional; conditions: MDA-MB-231, 48 h, read-out: Activity; method in brief: as §2
# [6] = system: MDA-MB-231; assay: Antiproliferative activity against human MDA-MB-231 cells assessed as cell viability at 20 uM after 48 hrs by MTS assay relative to control; format: functional; conditions: MDA-MB-231, 48 h, read-out: Activity; method in brief: as §2
# [7] = system: MCF7; assay: Antiproliferative activity against human MCF7 cells at 50 uM after 48 hrs by MTS assay; format: functional, cell-based; method in brief: as §2
# [8] = system: Vero; assay: Antiproliferative activity against African green monkey Vero cells harboring GFP at 50 ug/ml after 4 days by fluorescence assay relative to control; format: cell-based; conditions: chlorocebus sabaeus, 96 h
# Method in brief: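 GFP-expressing VERO (ATCC CCL-81 stably transfected with pEGFP-N1) in MEM with 10% heat-inactivated FBS, pyruvate, NaHCO3 (geneticin omitted during assay); 3.3 × 10^4 cells per mL; compound added, 4 days at 37 °C, 5% CO2; quadruplicate; fluorescence ex 485/em 535 nm, day-0 signal subtracted; % cytotoxicity = [1 − (FU treated/FU 0.5% DMSO)] × 100; ellipticine positive control.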
# [9] = system: MDA-MB-231; assay: Growth inhibition of human MDA-MB-231 cells at 50 uM after 48 hrs by MTS assay; format: functional, cell-based; method in brief: as §2
# [10] = system: SF-539; assay: Growth inhibition of human SF539 cells after 48 hrs by SRB assay; format: functional, cell-based; conditions: SF-539, 48 h
# [11] = system: NCI-H522; assay: Growth inhibition of human NCI-H522 cells after 48 hrs by SRB assay; format: functional, cell-based; conditions: NCI-H522, 48 h
# [12] = system: HL-60(TB); assay: Growth inhibition of human HL-60(TB) cells after 48 hrs by SRB assay; format: functional, cell-based; conditions: HL-60, 48 h
# [13] = system: T47D; assay: Growth inhibition of human T47D cells after 48 hrs by SRB assay; format: functional, cell-based
# [14] = system: MDA-MB-435; assay: Growth inhibition of human MDA-MB-435 cells after 48 hrs by SRB assay; format: functional, cell-based; conditions: MDA-MB-435, 48 h
# [15] = system: MCF7; assay: Growth inhibition of human MCF7 cells after 48 hrs by SRB assay; format: functional, cell-based; conditions: MCF7, 48 h
# [16] = system: SK-MEL-28; assay: Growth inhibition of human SK-MEL-28 cells after 48 hrs by SRB assay; format: functional, cell-based; conditions: SK-MEL-28, 48 h
# [17] = system: MDA-MB-231; assay: Antiproliferative activity against human MDA-MB-231 cells assessed as cell viability at 75 uM after 48 hrs by MTS assay relative to control; format: functional; conditions: MDA-MB-231, 48 h, read-out: Activity
# [18] = system: Hs-578T; assay: Growth inhibition of human Hs 578T cells after 48 hrs by SRB assay; format: functional, cell-based
# [19] = system: DU-145; assay: Growth inhibition of human DU145 cells after 48 hrs by SRB assay; format: functional, cell-based; conditions: DU-145, 48 h
# [20] = system: CAKI-1; assay: Growth inhibition of human Caki1 cells after 48 hrs by SRB assay; format: functional, cell-based; conditions: CAKI-1, 48 h
# [21] = system: SK-MEL-5; assay: Growth inhibition of human SK-MEL-5 cells after 48 hrs by SRB assay; format: functional, cell-based; conditions: SK-MEL-5, 48 h
# [22] = system: COLO 205; assay: Growth inhibition of human COLO205 cells after 48 hrs by SRB assay; format: functional, cell-based; conditions: COLO 205, 48 h
# [23] = system: RXF 393; assay: Growth inhibition of human RXF393 cells after 48 hrs by SRB assay; format: functional, cell-based; conditions: RXF 393, 48 h
# [24] = system: RPMI-8226; assay: Growth inhibition of human RPMI8226 cells after 48 hrs by SRB assay; format: functional, cell-based; conditions: RPMI-8226, 48 h
# [25] = system: MDA-MB-231; assay: Growth inhibition of human MDA-MB-231 cells after 48 hrs by SRB assay; format: functional, cell-based; conditions: MDA-MB-231, 48 h
# [26] = system: SW-620; assay: Growth inhibition of human SW620 cells after 48 hrs by SRB assay; format: functional, cell-based; conditions: SW-620, 48 h
# [27] = system: HT-29; assay: Growth inhibition of human HT-29 cells after 48 hrs by SRB assay; format: functional, cell-based; conditions: HT-29, 48 h
# [28] = system: OVCAR-3; assay: Growth inhibition of human OVCAR3 cells after 48 hrs by SRB assay; format: functional, cell-based; conditions: OVCAR-3, 48 h
# [29] = system: CCRF-CEM; assay: Growth inhibition of human CCRF-CEM cells after 48 hrs by SRB assay; format: functional, cell-based
# [30] = system: EKVX; assay: Growth inhibition of human EKVX cells after 48 hrs by SRB assay; format: functional, cell-based
# [31] = system: MOLT-4; assay: Growth inhibition of human MOLT4 cells after 48 hrs by SRB assay; format: functional, cell-based; conditions: MOLT-4, 48 h
# [32] = system: PC-3; assay: Growth inhibition of human PC3 cells after 48 hrs by SRB assay; format: functional, cell-based; conditions: PC-3, 48 h
smiles,measurement,setting,value
C[C@]1(NC(=O)CCl)C2CC[C@@]3(C)N=C(CCl)C1CC3C2 (relative stereo),Activity,[1],15%
same,IC50,[2],7.9 µM
same,Activity,[3],Dose-dependent effect
same,Activity,[4],20%
same,viability at 50 µM,[5],24%
same,viability at 20 µM,[6],90%
same,Activity,[7],inactive
same,Activity,[8],84%
CCC(=O)N[C@@]1(C)C2CC[C@@]3(C)N[C@@H](CC)C1CC3C2 (some centres not stated),growth inhibition (GI),[9],inactive
CCC(=O)N[C@@]1(C)C2CC[C@@]3(C)N=C(CC)C1CC3C2 (relative stereo),growth inhibition (GI),[9],inactive
COC(=O)C[C@H]1C(=O)C=C2C3CC4CC(CC[C@@]4(C)N21)[C@]3(C)NC(C)=O (some centres not stated),IC50,[2],> 50 µM
same,growth inhibition (GI),[9],inactive
COC(=O)/C=C1\C(=O)C=C2C3CC4CC(CCC4(C)N21)C3(C)NC(C)=O (configuration not stated),IC50,[10],3.3 µM
same,IC50,[11],2 µM
same,IC50,[12],5.5 µM
same,IC50,[13],22.7 µM
same,IC50,[14],5.9 µM
same,IC50,[15],7.1 µM
same,IC50,[16],1.8 µM
same,viability at 75 µM,[17],80%
same,IC50,[18],10.9 µM
same,IC50,[19],16.9 µM
same,IC50,[20],5.3 µM
same,IC50,[21],6.3 µM
same,IC50,[22],7.8 µM
same,IC50,[23],6.7 µM
same,IC50,[24],4.1 µM
same,IC50,[25],38.9 µM
same,IC50,[26],2.8 µM
same,Activity,[8],77%
same,IC50,[27],7.5 µM
same,IC50,[28],11.8 µM
same,IC50,[29],4.4 µM
same,IC50,[30],12.2 µM
same,IC50,[31],2.4 µM
same,IC50,[32],15.7 µM
CCC(=O)N[C@@]1(C)C2CC[C@]3(C)C(C2)CC1[C@H](CC)N3C (some centres not stated),growth inhibition (GI),[9],inactive
CC(=O)N[C@@]1(C)C2CC[C@@]3(C)N=C(CCl)C1CC3C2 (relative stereo),growth inhibition (GI),[9],inactive
CC(=O)N[C@@]1(C)C2CC[C@@]3(C)N=C(C)C1CC3C2 (relative stereo),growth inhibition (GI),[9],inactive
CC(=O)N[C@@]1(C)C2CC[C@@]3(C)N[C@@H](CCl)C1CC3C2 (some centres not stated),growth inhibition (GI),[9],inactive
CC(=O)N[C@@]1(C)C2CC[C@@]3(C)N[C@@H](C)C1CC3C2 (some centres not stated),growth inhibition (GI),[9],inactive
CC(=O)N[C@@]1(C)C2CC[C@]3(C)C(C2)CC1[C@H](C)N3C (some centres not stated),growth inhibition (GI),[9],inactive
